Columns and labels:
Cannabinoid receptor 2 [1] = target: T1, Cannabinoid receptor 2 (Homo sapiens, UniProt P34972); test: Agonist activity at human CB2 receptor expressed in CHO cells assessed as inhibition of forskolin-stimulated cAMP level; assay type: functional, cell-based
In short: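 CHO cells expressing human CB2, 5000 cells/well, incubated overnight at 37 °C. Compounds given in stimulation buffer with 1 mM IBMX, 0.25% BSA and 10 µM forskolin for 30 min at 37 °C. Cells lysed and cAMP read by enzyme-fragment kit. Forskolin-stimulated cAMP versus cAMP with 200 nM CP-55940 defines 100%. EC50 from four-parameter logistic fit. Triplicate, at least three runs.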

Cannabinoid receptor 2 [2] = target: T1, Cannabinoid receptor 2; test: Agonist activity at human CB2 receptor expressed in CHO cells assessed as inhibition of forskolin-stimulated cAMP level relative to CP-55940; assay type: functional, cell-based; parameters: Activity: scale not given: the % may be the effect or the level left
In short: (§1)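 CHO cells stably expressing human CB2 or CB1 were seeded at 5000 cells/well and grown overnight at 37 °C. Compounds were added in stimulation buffer (1 mM IBMX, 0.25% BSA, 10 µM forskolin) for 30 min at 37 °C. cAMP was measured in lysates with a cAMP kit; 100% = forskolin-stimulated cAMP versus level with 200 nM CP-55940. EC50 came from a four-parameter logistic fit; efficacy is relative to CP-55940. Each run was triplicate, at least three times.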

Homo sapiens = organism: Homo sapiens; test: Selectivity for human CB2 receptor over human CB1 receptor by cAMP assay; in short: as §1
Cannabinoid receptor 2 [3] = target: T1, Cannabinoid receptor 2; test: Displacement of [3H]CP-55940 from human CB2 receptor expressed in HEK cells; assay type: cell-based, HEK293
In short: (§2)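 SPA binding with HEK membranes expressing human CB1 (2.5 µg/well) or CB2 (2 µg/well) on poly-L-lysine beads. Buffer: 50 mM Tris pH 7.5, 2.5 mM EDTA, 5 mM MgCl2, 0.8% fatty-acid-free BSA. Compounds at 1e-5 to 1e-10 M. [3H]-CP-55940 final 2.5 nM (CB1) or 4 nM (CB2). IC50 from four-parameter logistic fit, converted to Ki by Cheng-Prusoff.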

Cannabinoid receptor 1 = Cannabinoid receptor 1 (Homo sapiens, UniProt P21554); test: Displacement of [3H]CP-55940 from human CB1 receptor expressed in HEK cells; assay type: cell-based, HEK293; in short: as §2
Cannabinoid receptor 1, sequence (P21554 whole entry): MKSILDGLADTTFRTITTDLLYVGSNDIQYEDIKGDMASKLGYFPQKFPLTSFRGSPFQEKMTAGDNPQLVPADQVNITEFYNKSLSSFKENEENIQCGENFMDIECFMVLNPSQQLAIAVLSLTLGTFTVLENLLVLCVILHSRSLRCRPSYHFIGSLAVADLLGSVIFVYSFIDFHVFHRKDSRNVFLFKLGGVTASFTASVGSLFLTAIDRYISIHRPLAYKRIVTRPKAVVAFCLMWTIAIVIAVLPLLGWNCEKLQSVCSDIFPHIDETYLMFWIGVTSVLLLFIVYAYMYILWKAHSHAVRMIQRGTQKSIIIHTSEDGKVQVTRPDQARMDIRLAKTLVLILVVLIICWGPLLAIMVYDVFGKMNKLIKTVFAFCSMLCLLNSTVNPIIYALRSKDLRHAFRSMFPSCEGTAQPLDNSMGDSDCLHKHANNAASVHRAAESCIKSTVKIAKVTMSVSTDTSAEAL

T1 sequence (P34972 whole entry, the tested form may be a part): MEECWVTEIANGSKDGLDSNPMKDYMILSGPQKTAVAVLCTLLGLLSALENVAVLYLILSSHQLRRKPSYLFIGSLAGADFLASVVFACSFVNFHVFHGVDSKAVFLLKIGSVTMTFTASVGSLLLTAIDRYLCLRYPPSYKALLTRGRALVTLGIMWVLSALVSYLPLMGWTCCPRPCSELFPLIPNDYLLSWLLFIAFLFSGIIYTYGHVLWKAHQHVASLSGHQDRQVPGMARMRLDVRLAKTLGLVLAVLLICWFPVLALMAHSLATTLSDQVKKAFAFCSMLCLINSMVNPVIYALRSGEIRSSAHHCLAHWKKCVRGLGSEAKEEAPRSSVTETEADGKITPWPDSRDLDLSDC

Row | Structure (SMILES) | EC50 (Cannabinoid receptor 2 [1]) [nM] | Activity (Cannabinoid receptor 2 [2]) [%] | Selectivity ratio (Homo sapiens) | Emax (Cannabinoid receptor 2 [2]) [%] | Ki (Cannabinoid receptor 2 [3]) [nM] | Ki (Cannabinoid receptor 1) [nM]
1 | Cc1ccc(C(=O)N[C@@H](C)C2CCCCC2)cc1S(=O)(=O)N1CCCCC1 | 5 | 73 | 2 |  |  | 
2 | Cc1ccc(C(=O)N2CCCC3CCCCC32)cc1S(=O)(=O)N1CCCCC1 (stereo not drawn) | 6 | 82 | 94 |  |  | 
3 | Cc1ccc(C(=O)N2CCC3CCCCC3C2)cc1S(=O)(=O)N1CCC(O)CC1 (stereo not drawn) | 215 | 86 | 37 |  |  | 
4 | Cc1ccc(C(=O)Nc2ccc3ccccc3n2)cc1S(=O)(=O)N1CCCCC1 | 195 | 45 |  |  |  | 
5 | Cc1ccc(C(=O)Nc2ccccc2Cl)cc1S(=O)(=O)N1CCCCC1 | 5 | 89 | 13 |  |  | 
6 | O=C(c1ccc(C2CCCCC2)c(S(=O)(=O)N2CCCC2)c1)N1CCC2CCCCC2C1 (stereo not drawn) | > 20000 |  |  |  |  | 
7 | Cc1ccc(C(=O)N2CCC3CCCCC3C2)cc1S(=O)(=O)N1CCC1 (stereo not drawn) | 13 | 94 | > 1500 |  |  | 
8 | O=C(c1ccc(Cl)c(S(=O)(=O)N2CCCC2)c1)N1CCC2CCCCC2C1 (stereo not drawn) | 4 | 93 | 520 |  |  | 
9 | CC(C)c1ccc(C(=O)N2CCC3CCCCC3C2)cc1S(=O)(=O)N1CCCC1 (stereo not drawn) | 0.4 | 101 | 2860 |  |  | 
10 | Cc1ccc(C(=O)Nc2nccc3ccccc23)cc1S(=O)(=O)N1CCCCC1 | 1 | 98 | 25 |  |  | 
11 | Cc1ccc(C(=O)N2CCC3CCCCC3C2)cc1S(=O)(=O)N1CCCCCC1 (stereo not drawn) | 2 | 100 | 3280 |  |  | 
12 | Cc1ccc(C(=O)NC2CCCCC2)cc1S(=O)(=O)N1CCCC1 | 21 | 81 | 181 |  |  | 
13 | O=C(c1cccc(S(=O)(=O)N2CCCC2)c1)N1CC[C@@H]2CCCC[C@H]2C1 (relative stereo) | > 20000 |  |  |  |  | 
14 | Cc1ccc(C(=O)N[C@H](C)C2CCCCC2)cc1S(=O)(=O)N1CCCCC1 | 18 | 85 | 45 |  |  | 
15 | Cc1ccc(C(=O)N2CCC3CCCCC3C2)cc1S(=O)(=O)N1CCN(C(C)C)CC1 (stereo not drawn) | 588 | 45 |  |  |  | 
16 | Cc1ccc(C(=O)N2CCC3CCCCC3C2)cc1S(=O)(=O)N1CCCCC1 (stereo not drawn) | 1.5 | 95 | 4330 |  |  | 
17 | Cc1ccc(C(=O)Nc2ccc(Cl)cc2)cc1S(=O)(=O)N1CCCCC1 | 14100 | 117 |  |  |  | 
18 | Cc1ccc(C(=O)N2CCC3CCCCC3C2)cc1S(=O)(=O)N1CCOCC1 (stereo not drawn) | 5 | 104 | 2640 |  |  | 
19 | O=C(NCC1CCOCC1)c1cnc(Nc2ccc(Cl)cc2Cl)nc1C(F)(F)F |  | 95 | > 470 |  |  | 
20 | Cc1ccc(C(=O)NC2(C)CCCCC2)cc1S(=O)(=O)N1CCCCC1 | 18 | 58 |  |  |  | 
21 | Cc1ccc(C(=O)N2CCCCC2)cc1S(=O)(=O)N1CCCCC1 | 82 |  | > 240 | 85 |  | 
22 | Cc1ccc(C(=O)N2CCC3CCCCC3C2)cc1S(=O)(=O)N1CCS(=O)(=O)CC1 (stereo not drawn) | 2 | 99 | 7740 |  |  | 

Row | Structure (SMILES) | EC50 (Cannabinoid receptor 2 [1]) [nM] | Activity (Cannabinoid receptor 2 [2]) [%] | Selectivity ratio (Homo sapiens) | Emax (Cannabinoid receptor 2 [2]) [%] | Ki (Cannabinoid receptor 2 [3]) [nM] | Ki (Cannabinoid receptor 1) [nM]
23 | O=C(NC1CCCCC1)c1ccc(Cl)c(S(=O)(=O)N2CCCC2)c1 | 3 | 74 | 85 |  |  | 
24 | Cc1ccc(C(=O)N2CC[C@@H]3CCCC[C@H]3C2)cc1S(=O)(=O)N1CCCCC1 (relative stereo) | 1 | 93 | 6890 |  |  | 
25 | Cc1ccc(C(=O)N2CCC3CCCCC3C2)cc1S(=O)(=O)Nc1ccccc1 (stereo not drawn) | > 20000 |  |  |  |  | 
26 | O=C(c1ccc(Cl)c(S(=O)(=O)N2CCCC2)c1)N1CC[C@@H]2CCCC[C@H]2C1 (relative stereo) | 3 | 89 | 3770 |  |  | 
27 | O=C(NC1CCCCC1)c1cccc(S(=O)(=O)N2CCCC2)c1 | > 20000 |  |  |  |  | 
28 | Cc1ccc(C(=O)N2CCC3CCCCC3C2)cc1S(=O)(=O)N1CCSCC1 (stereo not drawn) | 1 | 90 | 3250 |  |  | 
29 | Cc1ccccc1NC(=O)c1ccc(C)c(S(=O)(=O)N2CCCCC2)c1 | 154 | 76 | 1.5 |  |  | 
30 | Cc1ccc(C(=O)N2CCC3CCCCC3C2)cc1S(=O)(=O)N1CCCC1 (stereo not drawn) | 4 | 94 | 2240 |  |  | 
31 | Cc1ccc(C(=O)N(C)C2CCCCC2)cc1S(=O)(=O)N1CCCCC1 | 119 | 86 | 38 |  |  | 
32 | Cc1ccc(C(=O)NC2CCCCC2)cc1S(=O)(=O)N1CCCCC1 | 14 | 86 | 24 |  |  | 
33 | CC(C)c1ccc(C(=O)NC2CCCCC2)cc1S(=O)(=O)N1CCCC1 | 4 | 86 | 60 |  |  | 
34 | Cc1ccc(C(=O)Nc2ccccc2C(F)(F)F)cc1S(=O)(=O)N1CCCCC1 | 2 | 92 | 96 |  |  | 
35 | Cc1ccc(C(=O)Nc2ccccc2S(C)(=O)=O)cc1S(=O)(=O)N1CCCCC1 | 6 | 96 | 66 |  |  | 
36 | Cc1ccc(C(=O)Nc2cccc3cccnc23)cc1S(=O)(=O)N1CCCCC1 | 4 | 100 | 7 |  |  | 
37 | Cc1ccc(C(=O)Oc2cccc3cccnc23)cc1S(=O)(=O)N1CCCCC1 | < 1 | 99 | 1 |  | 4 | 3
38 | COc1ccccc1NC(=O)c1ccc(C)c(S(=O)(=O)N2CCCCC2)c1 | 21 | 91 | 9 |  |  | 
39 | COc1ccc2c(c1)c(CCN1CCOCC1)c(C)n2C(=O)c1cccc(Cl)c1Cl | 0.65 | 44 |  |  |  | 
40 | Cc1ccc(C(=O)N(C)c2ccccc2Cl)cc1S(=O)(=O)N1CCCCC1 | > 20000 |  |  |  |  | 
41 | Cc1ccc(C(=O)N2CCC3CCCCC3C2)cc1S(=O)(=O)NC(C)C (stereo not drawn) | 2280 | 101 | 0.1 |  |  | 
42 | Cc1ccc(C(=O)Nc2cccc(Cl)c2)cc1S(=O)(=O)N1CCCCC1 | 27 | 80 | 31 |  |  | 
43 | Cc1ccc(C(=O)N2CCC3CCCCC3C2)cc1S(=O)(=O)NCC(C)C (stereo not drawn) | 14 | 96 | 939 |  |  | 
44 | Cc1ccc(C(=O)Nc2ccccc2)cc1S(=O)(=O)N1CCCCC1 | 139 | 74 | 6 |  |  | 

From ChEMBL document CHEMBL1141512, “Arylsulfonamide CB2 receptor agonists: SAR and optimization of CB2 selectivity” (Bioorg Med Chem Lett, 2008)
